Results as given in ChEMBL document CHEMBL1125595 (1991).
In brackets after ≈: the same amount, converted by molar mass.

How the values were obtained:
MRC5 = experiment: Antiviral activity determined by plaque reduction assay of HCMV (AD-169) in MRC-5 cells; type: functional; conditions: Homo sapiens, read-out: ID50 (the source's name)
Procedure, shortened: (§1)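 Plaque reduction assay: HSV strains in Vero cells and HCMV in MRC-5 cells. ID50 is the dose giving a 50% fall in plaque numbers relative to untreated controls.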

Vero [1] = experiment: Antiviral activity determined by plaque reduction assay of HSV-1 (BWS) in vero cells; type: functional; conditions: Chlorocebus sabaeus, read-out: ID50 (the source's name); procedure, shortened: as §1
Vero [2] = experiment: Antiviral activity determined by plaque reduction assay of HSV-2 (G) in vero cells; type: functional; conditions: Chlorocebus sabaeus, read-out: ID50 (the source's name); procedure, shortened: as §1
Vero [3] = experiment: Anticellular activity was determined by cell proliferation assay in vero cells.; conditions: Chlorocebus sabaeus, read-out: ID50 (the source's name)
Mus musculus [4] = experiment: Compound tested for its effect on mean survival time in mice against HSV-1(BWS) at a dose of 100 mg/kg.; type: functional
Procedure, shortened: (§2)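 Female Swiss-Webster mice of about 20 g were infected intraperitoneally with 5 × 10^4 PFU HSV-1 (BWS). Compound was given intraperitoneally twice daily for 5 consecutive days, starting 3 h postinfection. A saline placebo group served as control. Deaths were recorded for 21 days, and survivors and mean survival time in days were taken at the day-21 endpoint.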

Mus musculus [5] = experiment: Compound tested for its effect on mean survival time in mice against HSV-1(BWS) at a dose of 300 mg/kg.; type: functional; procedure, shortened: as §2
Mus musculus [6] = experiment: Antiviral activity in terms of percentage survival at a dose of 100 mg/kg after intraperitoneal inoculation of HSV-1(BWS) in mice (9/10); type: functional; conditions: ip; procedure, shortened: as §2
Mus musculus [7] = experiment: Antiviral activity in terms of percentage survival at a dose of 300 mg/kg after intraperitoneal inoculation of HSV-1(BWS) in mice (10/10); type: functional; conditions: ip; procedure, shortened: as §2
Mus musculus [8] = experiment: Antiviral activity in terms of percentage survival at a dose of 300 mg/kg after intraperitoneal inoculation of HSV-1(BWS) in mice (6/7); type: functional; conditions: ip; procedure, shortened: as §2
Mus musculus [9] = experiment: Antiviral activity in terms of percentage survival at a dose of 100 mg/kg after intraperitoneal inoculation of HSV-1(BWS) in mice (7/10); type: functional; conditions: ip; procedure, shortened: as §2

| Compound | IC50 (MRC5) [µg/mL] | IC50 (Vero [1]) [µg/mL] | IC50 (Vero [2]) [µg/mL] | IC50 (Vero [3]) [µg/mL] | MST (Mus musculus [4]) [days] | MST (Mus musculus [5]) [days] | survival at 100 mg/kg (Mus musculus [6]) [%] | survival at 300 mg/kg (Mus musculus [7]) [%] | survival at 300 mg/kg (Mus musculus [8]) [%] | survival at 100 mg/kg (Mus musculus [9]) [%] |
| --- | --- | --- | --- | --- | --- | --- | --- | --- | --- | --- |
| CC(OCn1cnc2c(O)nc(N)nc21)OCP(=O)(O)O (configuration not stated) | > 100 | > 100 | > 100 | > 100 |  |  |  |  |  |  |
| Nc1nc(O)c2ncn(COCOCP(=O)([O-])[O-])c2n1.[Na+].[Na+] | 5 | 2.6 | 11 | > 100 | 20.4 | 21 | 90 | 100 |  |  |
| Cc1cn(COCOCP(=O)([O-])[O-])c(=O)[nH]c1=O.[Na+].[Na+] | > 100 | > 100 | > 100 | > 100 |  |  |  |  |  |  |
| N.Nc1ncnc2c1ncn2CC(CO)CCP(=O)(O)O (configuration not stated) | > 100 |  | > 100 | > 100 |  |  |  |  |  |  |
| Nc1nc(O)c2ncn(COC(CO)OCP(=O)([O-])[O-])c2n1.[Na+].[Na+] (configuration not stated) | 0.9 | 3.3 | 8.2 | > 100 |  |  |  |  |  |  |
| Nc1ccn(COCOCP(=O)([O-])[O-])c(=O)n1.[Na+].[Na+] | > 100 | > 100 | > 100 | > 100 |  |  |  |  |  |  |
| Nc1ncnc2c1ncn2COCOCP(=O)([O-])[O-].[Na+].[Na+] | > 100 | > 100 | > 100 | > 100 |  |  |  |  |  |  |
| Nc1nc2c(ncn2CCOCP(=O)(O)O)c(=O)[nH]1 [GS-438] | 0.04 (≈ 0.138 µM) | 0.08 (≈ 0.277 µM) | 0.69 (≈ 2.39 µM) | 5 (≈ 17.3 µM) |  |  |  |  |  |  |
| N.Nc1nc(O)c2ncn(CC(CO)CCP(=O)(O)O)c2n1 (configuration not stated) | > 100 |  | > 100 | > 100 |  |  |  |  |  |  |
| COC(CO)OCn1cnc2c(O)nc(N)nc21 (configuration not stated) | > 100 | > 100 | > 100 | > 100 |  |  |  |  |  |  |
| Nc1nc2c(ncn2COCCO)c(=O)[nH]1 [ACYCLOVIR] | 38.4 (≈ 171 µM) | 0.5 (≈ 2.22 µM) | 2.4 (≈ 10.7 µM) | > 100 |  | 20 |  |  | 86 | 70 |
| N.Nc1ccn(CC(CO)CCP(=O)(O)O)c(=O)n1 (configuration not stated) | > 100 |  | > 100 | > 100 |  |  |  |  |  |  |
